Laboratory results published in ChEMBL document CHEMBL1140210, “In pursuit of natural product leads: synthesis and biological evaluation of 2-[3-hydroxy-2-[(3-hydroxypyridine-2-carbonyl)amino]phenyl]benzoxazole-4-carboxylic acid (A-33853) and its analogues: discovery of N-(2-benzoxazol-2-ylphenyl)benzamides as novel antileishmanial chemotypes” (J Med Chem, 2008).
The source made the active and inactive calls. The calls are words filed in the database; no cut-off is given here.

Tests used:
Leishmania donovani [1] = test: Antileishmanial activity against Leishmania donovani MHOM/ET/67/L82; type: functional, organism-based
Method in brief: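 Tested on axenic amastigote cultures of L. donovani strain MHOM/ET/67/L82. Activity is reported as IC50.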

L6 = test: Cytotoxicity against rat L6 cells; type: cell-based; details: for IC50: Rattus norvegicus, L6; for Activity: rat, l6
[2] = Selectivity index, ratio of IC50 for rat L6 cells to IC50 for Leishmania donovani MHOM/ET/67/L82; type: toxicity, cell-based; details: read-out: Ratio IC50
Leishmania donovani [3] = test: Antiparasitic activity against Leishmania donovani amastigote in mouse peritoneal macrophages assessed as reduction of parasite burden at 10 ug/mL after 96 hrs; type: functional, organism-based
Leishmania donovani [4] = test: Antileishmanial activity against Leishmania donovani MHOM/ET/67/L82 at 0.8 ug/mL; type: functional
Leishmania donovani [5] = test: Antileishmanial activity against Leishmania donovani MHOM/ET/67/L82 at 4.8 ug/mL; type: functional
Trypanosoma cruzi = test: Antitrypanosomal activity against Trypanosoma cruzi Tulahuen C2C4 at 4.8 ug/mL; type: functional
Plasmodium falciparum = test: Antimalarial activity against chloroquine and pyrimethamine-resistant Plasmodium falciparum K1 at 4.8 ug/mL; type: functional

IC50 (Leishmania donovani [1]) | SMILES | IC50 (L6) | selectivity ratio [2] | Activity (Leishmania donovani [3]) | inhibition at 0.8 µg/mL (Leishmania donovani [4]) | Activity (L6) | inhibition at 4.8 µg/mL (Leishmania donovani [5]) | inhibition at 4.8 µg/mL (Trypanosoma cruzi) | inhibition at 4.8 µg/mL (Plasmodium falciparum)
0.52 µM | O=C(Nc1c(O)cccc1-c1nc2c(C(=O)O)cccc2o1)c1ncccc1F | 204 µM | 392 | inactive |  |  |  |  | 
 | CCCCCCCCCCCCCCCCOP(=O)([O-])OCC[N+](C)(C)C [MILTEFOSINE] | 147 µM | 565 |  |  |  |  |  | 
0.96 µM | O=C(Nc1ccccc1-c1nc2c(C(=O)O)cccc2o1)c1ccccc1 | 114 µM | 118 | inactive |  |  |  |  | 
0.68 µM | O=C(Nc1c(O)cccc1-c1nc2c(C(=O)O)cccc2o1)c1cc2ccccc2[nH]1 | 212 µM | 312 | inactive |  |  |  |  | 
 | O=C(Nc1c(O)cccc1-c1nc2c(C(=O)O)cccc2o1)c1cccnc1Cl |  |  |  | < 30% | Not Traceable |  |  | 
3.07 µM | COc1cccc(-c2nc3c(C(=O)O)cccc3o2)c1NC(=O)c1cc2ccccc2[nH]1 | 211 µM | 69 |  |  |  |  |  | 
0.93 µM | O=C(Nc1c(O)cccc1-c1nc2c(C(=O)O)cccc2o1)c1cc(-c2ccccc2)on1 | 141 µM | 152 | inactive |  |  |  |  | 
1.93 µM | O=C(Nc1c(O)cccc1-c1nc2c(C(=O)O)cccc2o1)c1cccc(Cl)c1 | 143 µM | 74 |  |  |  |  |  | 
 | Cc1cc(C(=O)Nc2c(O)cccc2-c2nc3c(C(=O)O)cccc3o2)no1 |  |  |  | < 30% | Not Traceable |  |  | 
0.85 µM | O=C(Nc1c(O)cccc1-c1nc2c(C(=O)O)cccc2o1)c1ccccc1O | 85.1 µM | 100 | inactive |  |  |  |  | 
1.9 µM | O=C(Nc1c(O)cccc1-c1nc2c(C(=O)O)cccc2o1)c1ccc(F)c(F)c1F | 210 µM | 111 |  |  |  |  |  | 
1.73 µM | O=C(Nc1c(O)cccc1-c1nc2c(C(=O)O)cccc2o1)c1ccccc1 | > 240 µM | > 138 |  |  |  |  |  | 
 | COc1cccc(-c2nc3c(C(=O)O)cccc3o2)c1NC(=O)c1cccnc1Cl |  |  |  | < 30% | Not Traceable |  |  | 
1.17 µM | O=C(Nc1c(O)cccc1-c1nc2c(C(=O)O)cccc2o1)c1cc(-c2ccccc2)nc2ccccc12 | 108 µM | 92 |  |  |  |  |  | 
0.51 µM | O=C(Nc1c(O)cccc1-c1nc2c(C(=O)O)cccc2o1)c1cnccn1 | 94.4 µM | 185 | inactive |  |  |  |  | 
4.36 µM | O=C(Nc1c(O)cccc1-c1nc2c(C(=O)O)cccc2o1)c1cccnc1 | 240 µM | 55 |  |  |  |  |  | 
 | O=C(Nc1c(O)cccc1-c1nc2c(C(=O)O)cccc2o1)c1cc(O)c(O)c(O)c1 |  |  |  | < 30% | Not Traceable |  |  | 
0.31 µM | O=C(Nc1c(O)cccc1-c1nc2c(C(=O)O)cccc2o1)c1ccccn1 | 30.6 µM | 99 | inactive |  |  |  |  | 

SMILES | IC50 (Leishmania donovani [1]) | IC50 (L6) | selectivity ratio [2] | Activity (Leishmania donovani [3]) | inhibition at 0.8 µg/mL (Leishmania donovani [4]) | Activity (L6) | inhibition at 4.8 µg/mL (Leishmania donovani [5]) | inhibition at 4.8 µg/mL (Trypanosoma cruzi) | inhibition at 4.8 µg/mL (Plasmodium falciparum)
O=C(Nc1c(O)cccc1-c1nc2c(C(=O)O)cccc2o1)c1ncccc1O | 0.08 µM | 14.2 µM | 185 |  | 100% |  | 100% | 96% | 97%
